Calls of active or inactive are those of the source. The calls are words filed in the database; no cut-off is given here.
Columns and labels:
HBL-100 [1] = assay: Antiproliferative activity against human HBL100 cells after 48 hrs by SRB assay; type: functional; conditions: HBL-100, 48 h
Summary of the method: (§1)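 RPMI 1640 with 5% heat-inactivated FCS and 2 mM L-glutamine at 37 °C, 5% CO2. Seeded at 15,000 (WiDr, T-47D, HeLa) or 10,000 (A2780, SW1573, HBL-100) cells/well. Drug added day 1 in triplicate dilutions; vehicle DMSO 0.25% v/v final. 48 h, then TCA fixation and SRB staining read at OD 492 nm, background-corrected. GI50 from NCI percentage-growth formulas using T0 and T; mean of two to six experiments with SD.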

A2780 = assay: Antiproliferative activity against human A2780 cells after 48 hrs by SRB assay; type: functional; conditions: A2780, 48 h; summary of the method: as §1
HeLa [2] = assay: Antiproliferative activity against human HeLa cells after 48 hrs by SRB assay; type: functional; summary of the method: as §1
T47D [3] = assay: Antiproliferative activity against human T47D cells after 48 hrs by SRB assay; type: functional; summary of the method: as §1
WiDr [4] = assay: Antiproliferative activity against human WiDr cells after 48 hrs by SRB assay; type: functional; summary of the method: as §1
SW1573 [5] = assay: Antiproliferative activity against human SW1573 cells after 48 hrs by SRB assay; type: functional; conditions: SW1573, 48 h; summary of the method: as §1
HBL-100 [6] = assay: Cell cycle arrest in human HBL100 cells by decrease in accumulation at G1 phase at 2 uM after 24 hrs by flow cytometry; type: functional, cell-based
Summary of the method: (§2)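 Cells seeded at 2.5–5 × 10^5 per well in six-well plates. After 24 h, compound added at three concentrations for a further 24 h; controls without drug. Cells trypsinized, fixed in ice-cold 70% ethanol overnight at −20 °C, treated with RNase (37 °C, 30 min, dark) and stained with propidium iodide. DNA content measured by flow cytometry, 25,000 cells/sample.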

SW1573 [7] = assay: Cell cycle arrest in human SW1573 cells by increase in accumulation at G2/M phase at 2 uM after 24 hrs by flow cytometry; type: functional, cell-based; summary of the method: as §2
HBL-100 [8] = assay: Cell cycle arrest in human HBL100 cells by increase in accumulation at G2/M phase at 2 uM after 24 hrs by flow cytometry; type: functional, cell-based; summary of the method: as §2
SW1573 [9] = assay: Cell cycle arrest in human SW1573 cells by decrease in accumulation at S phase at 2 uM after 24 hrs by flow cytometry; type: functional, cell-based; summary of the method: as §2
T47D [10] = assay: Cell cycle arrest in human T47D cells by decrease in accumulation at G1 phase at 2 uM after 24 hrs by flow cytometry; type: functional, cell-based; summary of the method: as §2
HBL-100 [11] = assay: Cell cycle arrest in human HBL100 cells by accumulation at subG1 phase after 24 hrs by flow cytometry; type: functional, cell-based; summary of the method: as §2
WiDr [12] = assay: Cell cycle arrest in human WiDr cells by accumulation at subG1 phase after 24 hrs by flow cytometry; type: functional, cell-based; summary of the method: as §2
T47D [13] = assay: Cell cycle arrest in human T47D cells by accumulation at subG1 phase after 24 hrs by flow cytometry; type: functional, cell-based; summary of the method: as §2
T47D [14] = assay: Cell cycle arrest in human T47D cells by decrease in accumulation at S phase at 2 uM after 24 hrs by flow cytometry; type: functional, cell-based; summary of the method: as §2
T47D [15] = assay: Cell cycle arrest in human T47D cells by increase in accumulation at G2/M phase at 2 uM after 24 hrs by flow cytometry; type: functional, cell-based; summary of the method: as §2
SW1573 [16] = assay: Cell cycle arrest in human SW1573 cells by decrease in accumulation at G1 phase at 2 uM after 24 hrs by flow cytometry; type: functional, cell-based; summary of the method: as §2
SW1573 [17] = assay: Cell cycle arrest in human SW1573 cells by accumulation at subG1 phase after 24 hrs by flow cytometry; type: functional, cell-based; summary of the method: as §2
HeLa [18] = assay: Cell cycle arrest in human HeLa cells by accumulation at subG1 phase after 24 hrs by flow cytometry; type: functional, cell-based; summary of the method: as §2
HBL-100 [19] = assay: Cell cycle arrest in human HBL100 cells by decrease in accumulation at S phase at 2 uM after 24 hrs by flow cytometry; type: functional, cell-based; summary of the method: as §2

Row | SMILES | GI50 (HBL-100 [1]) [µM] | GI50 (A2780) [µM] | GI50 (HeLa [2]) [µM] | GI50 (T47D [3]) [µM] | GI50 (WiDr [4]) [µM] | GI50 (SW1573 [5]) [µM] | further results
1 | CSc1nc(N)c2c(n1)C(=O)C(c1ccc(C)cc1)=[N+]2[O-] | 28 | 93 | > 100 | > 100 | > 100 | 31 | –
2 | CCc1ccc(C2=[N+]([O-])c3c(N)nc(SC)nc3C2=O)cc1 | 37 | 54 | 80 | 43 | 53 | 37 | –
3 | Nc1nc(N2CCCCCC2)nc2c1[N+]([O-])=C(c1ccccc1)C2=O | 1.4 | 1.8 | 2 | 0.35 | 1.8 | 1.3 | Activity (HBL-100 [6]): Active; Activity (SW1573 [7]): Active; Activity (HBL-100 [8]): Active; Activity (SW1573 [9]): Active; Activity (T47D [10]): Active; Activity (HBL-100 [11]): Dose-dependent effect; Activity (WiDr [12]): Dose-dependent effect; Activity (T47D [13]): Dose-dependent effect; Activity (T47D [14]): Active; Activity (T47D [15]): Active; Activity (SW1573 [16]): Active; Activity (SW1573 [17]): Dose-dependent effect; Activity (HeLa [18]): Dose-dependent effect; Activity (HBL-100 [19]): Active
4 | Nc1nc(NCCN2CCCC2)nc2c1[N+]([O-])=C(c1ccccc1)C2=O | 1.8 | 2.6 | 16 | 13 | 14 | 6.2 | –
5 | Nc1nc(N2CCOCC2)nc2c1[N+]([O-])=C(c1ccccc1)C2=O | 22 | 37 | 38 | 7.5 | 20 | 27 | –
6 | CCc1ccc(C2=[N+]([O-])c3c(N)ncnc3C2=O)cc1 | 54 | 39 | 75 | 82 | 70 | 40 | –
7 | Cc1ccc(C2=[N+]([O-])c3c(N)ncnc3C2=O)cc1 | > 100 | > 100 | > 100 | > 100 | > 100 | > 100 | –
8 | CSc1nc2c(c(N3CCCC3)n1)[N+]([O-])=C(c1ccccc1)C2=O | > 100 | > 100 | > 100 | > 100 | > 100 | > 100 | –
9 | CN1CCN(c2nc(N)c3c(n2)C(=O)C(c2ccccc2)=[N+]3[O-])CC1 | 18 | 24 | > 100 | > 100 | 46 | 23 | –
10 | CSc1nc(NCc2ccccc2)c2c(n1)C(=O)C(c1ccccc1)=[N+]2[O-] | 27 | 59 | 36 | 81 | 79 | 26 | –
11 | Nc1nc(NCc2ccccc2)nc2c1[N+]([O-])=C(c1ccccc1)C2=O | 5.1 | 3.7 | 29 | 4 | 24 | 30 | –
12 | COC(=O)CNc1nc(N)c2c(n1)C(=O)C(c1ccccc1)=[N+]2[O-] | 2.8 | 1.9 | 19 | 14 | 18 | 12 | –
13 | Nc1ncnc2c1[N+]([O-])=C(c1ccccc1)C2=O | 72 | 30 | > 100 | > 100 | > 100 | 85 | –
14 | Nc1nc(N2CCCCC2)nc2c1[N+]([O-])=C(c1ccccc1)C2=O | 1.7 | 2.9 | 3.5 | 2.7 | 3.7 | 3.3 | –
15 | C[S+]([O-])c1nc(N)c2c(n1)C(=O)C(c1ccccc1)=[N+]2[O-] (centres undefined) | 32 | 79 | > 100 | > 100 | > 100 | > 100 | –
16 | Nc1nc(NCCc2ccccc2)nc2c1[N+]([O-])=C(c1ccccc1)C2=O | 17 | 37 | > 100 | 41 | 71 | 22 | –
17 | CN(C)CCCNc1nc(N)c2c(n1)C(=O)C(c1ccccc1)=[N+]2[O-] | 2 | 2.3 | 20 | 16 | 19 | 2.1 | –
18 | Nc1nc(NCCN2CCOCC2)nc2c1[N+]([O-])=C(c1ccccc1)C2=O | 3.4 | 2.9 | 15 | 17 | 16 | 14 | –
19 | CSc1nc(NCCN2CCOCC2)c2c(n1)C(=O)C(c1ccccc1)=[N+]2[O-] | 24 | > 100 | > 100 | > 100 | > 100 | > 100 | –
20 | C=CCNc1nc(N)c2c(n1)C(=O)C(c1ccccc1)=[N+]2[O-] | 2.7 | 1.9 | 7.6 | 2.8 | 4.7 | 6.8 | –
